Measurements taken from ChEMBL document CHEMBL4138242, “Synthesis and antibacterial evaluation of novel cationic chalcone derivatives possessing broad spectrum antibacterial activity” (Eur J Med Chem, 2018).
The source made the active and inactive calls.

Assays:
Staphylococcus aureus [1] = experiment: Antibacterial activity against methicillin-resistant Staphylococcus aureus clinical isolate 1-may after 16 to 20 hrs by broth microdilution method; format: functional
Summary of the method: (§1)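 CLSI broth microdilution in Mueller-Hinton broth. A 4-6 h culture was diluted to about 10⁶ CFU/mL and mixed 1:1 with compound dilutions prepared at 256 to 0.5 µg/mL from aqueous stocks. Plates were incubated at 37 °C for 16-20 h and read visually for MIC. Each concentration was run in duplicate, and the experiment was repeated at least twice. Vancomycin and meropenem were comparators.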

Escherichia coli [2] = experiment: Antibacterial activity against drug-resistant NDM1 producing Escherichia coli clinical isolate EA-14-61 after 16 to 20 hrs by broth microdilution method; format: functional; summary of the method: as §1
Escherichia coli [3] = experiment: Antibacterial activity against drug-resistant NDM1 producing Escherichia coli clinical isolate EC-13-49 after 16 to 20 hrs by broth microdilution method; format: functional; summary of the method: as §1
Escherichia coli [4] = experiment: Antibacterial activity against drug-resistant NDM1 producing Escherichia coli clinical isolate CF-15-61 after 16 to 20 hrs by broth microdilution method; format: functional; summary of the method: as §1
Klebsiella pneumoniae [5] = experiment: Antibacterial activity against drug-resistant carbapenemase producing Klebsiella pneumoniae clinical isolate KP-14-4 after 16 to 20 hrs by broth microdilution method; format: functional; summary of the method: as §1
Staphylococcus aureus [6] = experiment: Antibacterial activity against methicillin-resistant Staphylococcus aureus clinical isolate 1104060 after 16 to 20 hrs by broth microdilution method; format: functional; summary of the method: as §1
Escherichia coli [7] = experiment: Antibacterial activity against drug-resistant NDM1 producing Escherichia coli clinical isolate Ecl-13-62 after 16 to 20 hrs by broth microdilution method; format: functional; summary of the method: as §1
Klebsiella pneumoniae [8] = experiment: Antibacterial activity against drug-resistant carbapenemase producing Klebsiella pneumoniae clinical isolate KP-14-5 after 16 to 20 hrs by broth microdilution method; format: functional; summary of the method: as §1
Escherichia coli [9] = experiment: Induction of cytoplasmic membrane depolarization in Escherichia coli ATCC 25922 at 10 to 20 ug/ml measured every 2 mins for 12 mins by DiSC35 dye-based fluorescence assay; format: functional, organism-based
Summary of the method: (§2)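 Mid-log cells (~10⁸ CFU/mL) were suspended in PBS (S. aureus) or HEPES/glucose/KCl with EDTA (E. coli). They were preloaded with DiSC3(5) for 30 min (S. aureus) or 40 min (E. coli), and baseline fluorescence was read for 8 min. Compound was added to 20 µg/mL final, and fluorescence (ex 622/em 670 nm) was read every 2 min for 12 min. Water served as control.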

Staphylococcus aureus [10] = experiment: Antibacterial activity against methicillin-resistant Staphylococcus aureus clinical isolate 0831010 after 16 to 20 hrs by broth microdilution method; format: functional; summary of the method: as §1
Klebsiella pneumoniae [11] = experiment: Antibacterial activity against drug-resistant carbapenemase producing Klebsiella pneumoniae clinical isolate KP-14-2 after 16 to 20 hrs by broth microdilution method; format: functional; summary of the method: as §1
Enterococcus faecalis = experiment: Antibacterial activity against Enterococcus faecalis ATCC 29212 after 16 to 20 hrs by broth microdilution method; format: functional
Summary of the method: (§3)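 Broth microdilution per CLSI. Bacteria grown 4-6 h (about 10⁸ CFU/mL), then diluted to about 10⁶ CFU/mL. Medium: Mueller-Hinton broth, except Luria-Bertani broth for E. coli. Compounds in sterile water, twofold series 256-0.5 µg/mL, mixed 1:1 with inoculum, 37 °C for 16-20 h. MIC is the lowest concentration without visible growth. Duplicate wells; experiment repeated at least twice.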

Klebsiella pneumoniae [12] = experiment: Antibacterial activity against drug-resistant carbapenemase producing Klebsiella pneumoniae clinical isolate KP-14-18 after 16 to 20 hrs by broth microdilution method; format: functional; summary of the method: as §1
Staphylococcus aureus [13] = experiment: Antibacterial activity against methicillin-resistant Staphylococcus aureus clinical isolate 20131012632sau after 16 to 20 hrs by broth microdilution method; format: functional; summary of the method: as §1
Staphylococcus aureus [14] = experiment: Antibacterial activity against methicillin-resistant Staphylococcus aureus clinical isolate 0906202 after 16 to 20 hrs by broth microdilution method; format: functional; summary of the method: as §1
Staphylococcus aureus [15] = experiment: Induction of cytoplasmic membrane depolarization in Staphylococcus aureus ATCC 29213 at 10 to 20 ug/ml measured every 2 mins for 12 mins by DiSC35 dye-based fluorescence assay; format: functional, organism-based; summary of the method: as §2
Staphylococcus aureus [16] = experiment: Antibacterial activity against methicillin-resistant Staphylococcus aureus clinical isolate 20130911034sau after 16 to 20 hrs by broth microdilution method; format: functional; summary of the method: as §1
Escherichia coli [17] = experiment: Antibacterial activity against drug-resistant NDM1 producing Escherichia coli clinical isolate SM-15-84 after 16 to 20 hrs by broth microdilution method; format: functional; summary of the method: as §1
Klebsiella pneumoniae [18] = experiment: Antibacterial activity against drug-resistant carbapenemase producing Klebsiella pneumoniae clinical isolate EC-13-23 after 16 to 20 hrs by broth microdilution method; format: functional; summary of the method: as §1
Escherichia coli [19] = experiment: Induction of inner membrane permeabilization in Escherichia coli ATCC 25922 at 10 to 20 ug/ml measured every 2 mins for 12 mins by propidium iodide staining-based fluorescence assay; format: functional, organism-based
Summary of the method: (§4)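 Mid-log cells (~10⁸ CFU/mL) were suspended in PBS (S. aureus) or HEPES/glucose/KCl (E. coli). They were preincubated with propidium iodide for 30 min (S. aureus) or 40 min (E. coli), and baseline fluorescence was read for 8 min. Compound was added to 20 µg/mL final, and fluorescence (ex 535/em 617 nm) was read every 2 min for 12 min.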

Staphylococcus aureus [20] = experiment: Antibacterial activity against methicillin-resistant Staphylococcus aureus clinical isolate 1207007 after 16 to 20 hrs by broth microdilution method; format: functional; summary of the method: as §1
Staphylococcus aureus [21] = experiment: Antibacterial activity against methicillin-resistant Staphylococcus aureus clinical isolate 1105183 cono7 after 16 to 20 hrs by broth microdilution method; format: functional; summary of the method: as §1
[22] = Hemolytic activity in sheep RBC after 1 hr; format: ADME, cell-based, Ovis aries, Erythrocyte; settings: sheep red blood cells (erythrocytes)
Summary of the method: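 Sheep red blood cells (150 µL suspension) mixed with 50 µL of compound dilutions (5120-10 µg/mL), 1 h at 37 °C, then centrifuged. Supernatant read at 540 nm. Percent hemolysis calculated relative to RBC-only control (0%) and 0.1% Triton X-100 (100%).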

Staphylococcus aureus [23] = experiment: Antibacterial activity against Staphylococcus aureus ATCC 29213 after 16 to 20 hrs by broth microdilution method; format: functional; summary of the method: as §3
Escherichia coli [24] = experiment: Antibacterial activity against drug-resistant NDM1 producing Escherichia coli clinical isolate Ecl-14-56 after 16 to 20 hrs by broth microdilution method; format: functional; summary of the method: as §1
Klebsiella pneumoniae [25] = experiment: Antibacterial activity against drug-resistant carbapenemase producing Klebsiella pneumoniae clinical isolate KP-14-3 after 16 to 20 hrs by broth microdilution method; format: functional; summary of the method: as §1
Escherichia coli [26] = experiment: Antibacterial activity against drug-resistant NDM1 producing Escherichia coli clinical isolate 1460 after 16 to 20 hrs by broth microdilution method; format: functional; summary of the method: as §1
Escherichia coli [27] = experiment: Antibacterial activity against drug-resistant NDM1 producing Escherichia coli clinical isolate EC-14-54 after 16 to 20 hrs by broth microdilution method; format: functional; summary of the method: as §1
Escherichia coli [28] = experiment: Antibacterial activity against drug-resistant NDM1 producing Escherichia coli clinical isolate Ecl-14-59 after 16 to 20 hrs by broth microdilution method; format: functional; summary of the method: as §1
Klebsiella pneumoniae [29] = experiment: Antibacterial activity against drug-resistant carbapenemase producing Klebsiella pneumoniae clinical isolate KP-13-45 after 16 to 20 hrs by broth microdilution method; format: functional; summary of the method: as §1
Escherichia coli [30] = experiment: Antibacterial activity against drug-resistant NDM1 producing Escherichia coli clinical isolate CF-13-61 after 16 to 20 hrs by broth microdilution method; format: functional; summary of the method: as §1
Escherichia coli [31] = experiment: Antibacterial activity against drug-resistant NDM1 producing Escherichia coli clinical isolate Ecl-14-58 after 16 to 20 hrs by broth microdilution method; format: functional; summary of the method: as §1
Escherichia coli [32] = experiment: Antibacterial activity against drug-resistant NDM1 producing Escherichia coli clinical isolate KP-13-58 after 16 to 20 hrs by broth microdilution method; format: functional; summary of the method: as §1
Klebsiella pneumoniae [33] = experiment: Antibacterial activity against drug-resistant carbapenemase producing Klebsiella pneumoniae clinical isolate KP-13-55 after 16 to 20 hrs by broth microdilution method; format: functional; summary of the method: as §1
Salmonella enterica = experiment: Antibacterial activity against Salmonella enterica ATCC 13076 after 16 to 20 hrs by broth microdilution method; format: functional; summary of the method: as §3
Klebsiella pneumoniae [34] = experiment: Antibacterial activity against drug-resistant carbapenemase producing Klebsiella pneumoniae clinical isolate KP-14-8 after 16 to 20 hrs by broth microdilution method; format: functional; summary of the method: as §1
Staphylococcus aureus [35] = experiment: Antibacterial activity against methicillin-resistant Staphylococcus aureus clinical isolate 1208143 after 16 to 20 hrs by broth microdilution method; format: functional; summary of the method: as §1
Klebsiella pneumoniae [36] = experiment: Antibacterial activity against drug-resistant carbapenemase producing Klebsiella pneumoniae clinical isolate KP-14-45 after 16 to 20 hrs by broth microdilution method; format: functional; summary of the method: as §1
Escherichia coli [37] = experiment: Antibacterial activity against Escherichia coli ATCC 25922 after 16 to 20 hrs by broth microdilution method; format: functional; summary of the method: as §3
Staphylococcus aureus [38] = experiment: Induction of inner membrane permeabilization in Staphylococcus aureus ATCC 29213 at 10 to 20 ug/ml measured every 2 mins for 12 mins by propidium iodide staining-based fluorescence assay; format: functional, organism-based; summary of the method: as §4
Klebsiella pneumoniae [39] = experiment: Antibacterial activity against drug-resistant carbapenemase producing Klebsiella pneumoniae clinical isolate KP-14-1 after 16 to 20 hrs by broth microdilution method; format: functional; summary of the method: as §1
Klebsiella pneumoniae [40] = experiment: Antibacterial activity against drug-resistant carbapenemase producing Klebsiella pneumoniae clinical isolate KP-13-54 after 16 to 20 hrs by broth microdilution method; format: functional; summary of the method: as §1

CCCCCCCC[N+](C)(C)CC(=O)Nc1ccc(C(=O)/C=C/c2ccc(C)cc2)cc1.[Cl-]
active: Activity (Escherichia coli [9]) | Activity (Staphylococcus aureus [15]) | Activity (Escherichia coli [19]) | Activity (Staphylococcus aureus [38])
8 µg/mL: MIC (Escherichia coli [7]) | MIC (Klebsiella pneumoniae [25]) | MIC (Escherichia coli [26]) | MIC (Escherichia coli [27]) | MIC (Salmonella enterica) | MIC (Klebsiella pneumoniae [39]) | MIC (Klebsiella pneumoniae [40])
4 µg/mL: MIC (Escherichia coli [2]) | MIC (Escherichia coli [3]) | MIC (Escherichia coli [4]) | MIC (Klebsiella pneumoniae [5]) | MIC (Staphylococcus aureus [6]) | MIC (Klebsiella pneumoniae [8]) | MIC (Staphylococcus aureus [14]) | MIC (Klebsiella pneumoniae [18]) | MIC (Escherichia coli [24]) | MIC (Escherichia coli [28]) | MIC (Klebsiella pneumoniae [29]) | MIC (Escherichia coli [31]) | MIC (Klebsiella pneumoniae [34]) | MIC (Klebsiella pneumoniae [36]) | MIC (Escherichia coli [37])
32 µg/mL: MIC (Escherichia coli [30])
153 µg/mL: HC50 at 1 h [22]
2 µg/mL: MIC (Staphylococcus aureus [13]) | MIC (Escherichia coli [32]) | MIC (Staphylococcus aureus [35])
0.5 µg/mL: MIC (Staphylococcus aureus [10]) | MIC (Staphylococcus aureus [16]) | MIC (Staphylococcus aureus [20])
1 µg/mL: MIC (Staphylococcus aureus [1]) | MIC (Enterococcus faecalis) | MIC (Escherichia coli [17]) | MIC (Staphylococcus aureus [21]) | MIC (Staphylococcus aureus [23])
16 µg/mL: MIC (Klebsiella pneumoniae [11]) | MIC (Klebsiella pneumoniae [12]) | MIC (Klebsiella pneumoniae [33])
